Experimental data as given in PMC7719619 (Angewandte Chemie (International ed. in English), 2020).
Converted amounts (≈) assume the structure as drawn. Square brackets hold non-standard residues; d marks the D form. Peptide text beside a SMILES is read from it. Gly(N-CH2-oxan-4-yl) = O=C(O)CNCC1CCOCC1; NCyclohexylmethylGly = O=C(O)CNCC1CCCCC1; NMeL = CN[C@@H](CC(C)C)C(=O)O; NMeA = CN[CH](C)C(=O)O; NEtG = CCNCC(=O)O

Tests used:
physchem = type: physicochemical
[1] = type: in vitro ADME; conditions: microsomes
oral bioavailability = type: in vivo; conditions: mouse; for bioavailability: in vivo, po, Oral bioavailability, No inhib., no inhibitors, mean (two individual values)
Outline: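 Oral dosing in mice with no pretreatment by CYP or P-gp inhibitor. Oral bioavailability (F) reported as the mean of two independent experiments, with the individual values also given.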

MDCK permeability = type: in vitro ADME; conditions: dog
P-gp = P-gp (Homo sapiens, UniProt P08183); experiment: P-gp efflux ratio; type: in vitro ADME; conditions: not told
Chain of P-gp (P08183 whole entry): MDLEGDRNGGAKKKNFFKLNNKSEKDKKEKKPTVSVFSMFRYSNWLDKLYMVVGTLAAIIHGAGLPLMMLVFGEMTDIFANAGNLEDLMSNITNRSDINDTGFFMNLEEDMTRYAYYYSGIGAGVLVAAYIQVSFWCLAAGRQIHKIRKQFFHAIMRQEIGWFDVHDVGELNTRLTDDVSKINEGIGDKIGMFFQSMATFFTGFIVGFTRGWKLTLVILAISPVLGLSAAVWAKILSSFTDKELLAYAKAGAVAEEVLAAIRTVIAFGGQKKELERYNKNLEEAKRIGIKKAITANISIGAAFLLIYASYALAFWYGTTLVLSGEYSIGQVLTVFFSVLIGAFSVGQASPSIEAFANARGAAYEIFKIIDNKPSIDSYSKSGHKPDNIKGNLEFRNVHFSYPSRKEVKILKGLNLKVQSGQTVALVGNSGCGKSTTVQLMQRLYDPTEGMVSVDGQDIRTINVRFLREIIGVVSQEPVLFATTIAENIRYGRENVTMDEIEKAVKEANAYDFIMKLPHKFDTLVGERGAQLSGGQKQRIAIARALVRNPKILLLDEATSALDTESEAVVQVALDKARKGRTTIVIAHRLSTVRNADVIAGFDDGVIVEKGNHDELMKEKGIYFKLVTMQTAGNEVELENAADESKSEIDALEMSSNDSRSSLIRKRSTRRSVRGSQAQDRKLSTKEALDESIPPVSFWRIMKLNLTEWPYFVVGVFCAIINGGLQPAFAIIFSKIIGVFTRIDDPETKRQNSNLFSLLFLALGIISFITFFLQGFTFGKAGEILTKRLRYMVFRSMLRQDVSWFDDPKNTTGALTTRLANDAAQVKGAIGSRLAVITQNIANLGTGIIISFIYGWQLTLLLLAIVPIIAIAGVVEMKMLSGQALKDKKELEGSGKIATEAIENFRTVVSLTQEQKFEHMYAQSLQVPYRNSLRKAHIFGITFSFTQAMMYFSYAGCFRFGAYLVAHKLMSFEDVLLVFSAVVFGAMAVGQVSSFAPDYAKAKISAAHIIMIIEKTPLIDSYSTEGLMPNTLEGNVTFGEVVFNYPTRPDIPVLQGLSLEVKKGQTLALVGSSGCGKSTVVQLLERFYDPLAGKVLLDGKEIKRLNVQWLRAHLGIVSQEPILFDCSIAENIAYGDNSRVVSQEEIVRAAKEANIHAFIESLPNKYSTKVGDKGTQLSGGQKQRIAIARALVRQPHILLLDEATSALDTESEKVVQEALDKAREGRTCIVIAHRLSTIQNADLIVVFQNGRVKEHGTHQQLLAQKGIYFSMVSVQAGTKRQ

[2] = type: in vitro ADME; conditions: serum
[3] = pH 6.8, aqueous solubility at pH 6.8

With `CCN1CC(=O)N[C@@H](CC(C)C)C(=O)N2CCC[C@@H]2C(=O)N(C)[C@@H](CC(C)C)C(=O)N[C@@H](C)C(=O)N(CC2CCCCC2)CC(=O)N[C@@H](Cc2ccccc2)C(=O)N2CCC[C@@H]2C(=O)N(C)[C@@H](CC(C)C)C(=O)N[C@@H](C)C1=O` [B08] (cyclo([NEtG]L[dP][NMeL]A[NCyclohexylmethylGly]F[dP][NMeL]A)) the “aq. sol. pH 1.2” value (physchem; pH 1.2) was 210 μg/mL, the “aq. sol. pH 6.8” value (physchem) was 210 μg/mL and the solubility (physchem; [3]) was 210 µg/mL (≈ 193 µM). The microsomal stability [1] was 53%.
With `CCN1CC(=O)N[C@@H](CC(C)C)C(=O)N2CCC[C@@H]2C(=O)N(C)[C@@H](CC(C)C)C(=O)N[C@@H](C)C(=O)N(CC2CCOCC2)CC(=O)N[C@@H](Cc2ccccc2)C(=O)N2CCC[C@@H]2C(=O)N(C)[C@@H](CC(C)C)C(=O)N[C@@H](C)C1=O` [B09] (cyclo(A[NEtG]L[dP][NMeL]A[Gly(N-CH2-oxan-4-yl)]F[dP][NMeL])) the solubility (physchem; pH 1.2, aq. sol. pH 1.2) was 2100 µg/mL (≈ 1920 µM), the “aq. sol. pH 6.8” value (physchem) was 2200 μg/mL and the microsomal stability [1] was 90%. The bioavailability (oral bioavailability) was 1%.
With `CCN1CC(=O)NC(CC(C)C)C(=O)N(C)C(C)C(=O)NC(CC(C)C)C(=O)N2CCCC2C(=O)N(CC2CCOCC2)CC(=O)NC(CC(C)C)C(=O)N(C)C(C)C(=O)NC(C)C(=O)N2CCCC2C1=O` (stereo not drawn) [A03] (cyclo([NEtG]L[NMeA]LP[Gly(N-CH2-oxan-4-yl)]L[NMeA]AP); configuration not given here) the solubility (physchem; pH 1.2, aq. sol. pH 1.2) was 1800 µg/mL (≈ 1770 µM), the “aq. sol. pH 6.8” value (physchem) was 1900 μg/mL and the Papp (MDCK permeability) was 0.4 ×10⁻⁶ cm/s. The efflux ratio (P-gp) was 6.4, the microsomal stability [1] was 64% and the fraction unbound [2] was 0.31. The “oral BA (F)” value (oral bioavailability; 3 mg/kg, no CYP or P-gp inhibition) was 1% and the bioavailability (oral bioavailability) was 1%.
In the case of `CCN1CC(=O)NC(CC(C)C)C(=O)N(C)C(C)C(=O)NC(CC(C)C)C(=O)N2CCCC2C(=O)N(CC2CCCCC2)CC(=O)NC(CC(C)C)C(=O)N(C)C(C)C(=O)NC(Cc2ccccc2)C(=O)N2CCCC2C1=O` (stereo not drawn) [A08] (cyclo([NEtG]L[NMeA]LP[NCyclohexylmethylGly]L[NMeA]FP); configuration not given here), the solubility (physchem; pH 1.2, aq. sol. pH 1.2) is reported as 2.5 µg/mL (≈ 2.29 µM), the solubility (physchem; pH 6.8, aq. sol. pH 6.8) is reported as 6.8 µg/mL (≈ 6.24 µM) and the solubility (physchem; [3]) is reported as 7 µg/mL (≈ 6.43 µM). It also gave a Papp (MDCK permeability) of 24.7 ×10⁻⁶ cm/s, an efflux ratio (P-gp) of 8.5 and a microsomal stability [1] of 33%. It also gave a fraction unbound [2] of less than 0.002 and a bioavailability (oral bioavailability) of 5%.
With `CCN1CC(=O)N[C@@H](CC(C)C)C(=O)N(C)[C@@H](C)C(=O)N[C@@H](CC(C)C)C(=O)N2CCC[C@@H]2C(=O)N(CC2CCOCC2)CC(=O)N[C@@H](CC(C)C)C(=O)N(C)[C@@H](C)C(=O)N[C@@H](Cc2ccccc2)C(=O)N2CCC[C@@H]2C1=O` [A09] (cyclo([NEtG]L[NMeA]L[dP][Gly(N-CH2-oxan-4-yl)]L[NMeA]F[dP])) the solubility (physchem; pH 1.2, aq. sol. pH 1.2) was 590 µg/mL (≈ 541 µM), the “aq. sol. pH 6.8” value (physchem) was 640 μg/mL and the efflux ratio (P-gp) was 46.9. For the same compound, the microsomal stability [1] was 67%, the fraction unbound [2] was 0.02 and the bioavailability (oral bioavailability) was 2%.
